Test results reported in ChEMBL document CHEMBL3739412, “Addressing cytotoxicity of 1,4-biphenyl amide derivatives: Discovery of new potent and selective 17β-hydroxysteroid dehydrogenase type 2 inhibitors” (Bioorg Med Chem Lett, 2016).
pIC50: −log10 of the molar value. Calls of active or inactive are those of the source. No cut-off for these calls is given here.

Tests used:
[1] = target: T1, 17-beta-hydroxysteroid dehydrogenase type 2 (Homo sapiens) (UniProt P37059); test: Inhibition of 17beta-HSD2 in human placental microsomal fraction using E2/NAD+ as substrate/cofactor at 1 uM after 20 mins by HPLC analysis; settings: Placenta
T1 sequence (whole entry): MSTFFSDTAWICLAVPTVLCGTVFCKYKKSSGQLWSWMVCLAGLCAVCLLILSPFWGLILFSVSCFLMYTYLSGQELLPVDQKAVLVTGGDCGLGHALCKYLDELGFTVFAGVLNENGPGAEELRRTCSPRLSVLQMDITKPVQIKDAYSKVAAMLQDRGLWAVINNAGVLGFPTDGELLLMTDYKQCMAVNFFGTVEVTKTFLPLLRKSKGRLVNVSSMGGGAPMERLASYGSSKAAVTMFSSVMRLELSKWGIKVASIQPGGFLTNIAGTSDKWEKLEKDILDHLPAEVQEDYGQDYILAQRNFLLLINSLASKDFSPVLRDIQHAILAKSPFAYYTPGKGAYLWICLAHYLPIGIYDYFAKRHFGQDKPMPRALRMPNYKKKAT
Summary of the method: (§1)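 Enzyme source is human placenta, microsomal fraction. Substrate is estradiol (E2) at 500 nM, with NAD+ as cofactor. Values are the mean of at least two determinations, with standard deviation below 20%.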

[2] = target: T2, 17-beta-hydroxysteroid dehydrogenase type 1 (Homo sapiens) (UniProt P14061); test: Inhibition of 17beta-HSD1 in human placental cytosolic fraction using E1/NADH as substrate/cofactor at 1 uM after 10 mins by HPLC analysis
T2 sequence (whole entry): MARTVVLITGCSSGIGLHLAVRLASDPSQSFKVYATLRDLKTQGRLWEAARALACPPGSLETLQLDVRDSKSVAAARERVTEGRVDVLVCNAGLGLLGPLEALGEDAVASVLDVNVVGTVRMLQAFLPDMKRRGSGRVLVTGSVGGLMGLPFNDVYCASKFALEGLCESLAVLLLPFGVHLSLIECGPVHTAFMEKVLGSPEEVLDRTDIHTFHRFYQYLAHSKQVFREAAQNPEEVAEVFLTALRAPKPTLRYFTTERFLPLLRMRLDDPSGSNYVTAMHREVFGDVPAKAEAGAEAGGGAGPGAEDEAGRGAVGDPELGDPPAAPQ
Summary of the method: (§2)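 Enzyme source is human placenta, cytosolic fraction. Substrate is estrone (E1) at 500 nM, with NADH as cofactor. Values are the mean of at least two determinations, with standard deviation below 20%.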

[3] = target: T3, 17-beta-hydroxysteroid dehydrogenase type 1 (Homo sapiens, UniProt P14061); test: Inhibition of 17beta-HSD1 in human placental cytosolic fraction using E1/NADH as substrate/cofactor after 10 mins by HPLC analysis; settings: for pIC50: read-out: IC50; summary of the method: as §2
T3 sequence (P14061 whole entry): T2 sequence (whole entry)

[4] = target: T4, 17-beta-hydroxysteroid dehydrogenase type 2 (Homo sapiens, UniProt P37059); test: Inhibition of 17beta-HSD2 in human placental microsomal fraction using E2/NAD+ as substrate/cofactor after 20 mins by HPLC analysis; set-up: species or system Placenta; summary of the method: as §1
T4 sequence (P37059 whole entry): T1 sequence (whole entry)

[5] = Cytotoxicity against HEK293 cells assessed as cell viability after 66 hrs by MTT assay; format: cell-based; settings: human, read-out: LD50
Homo sapiens = organism: Homo sapiens; test: Selectivity ratio of IC50 for 17beta-HSD1 in human placental cytosolic fraction to IC50 for 17beta-HSD2 in human placental microsomal fraction
[6] = Half life in human liver S9 fraction at 1 uM after 5 to 60 mins by LC-MS/MS analysis; format: ADME, subcellular
[7] = Cytotoxicity against HEK293 cells assessed as cell viability at 6.25 uM after 66 hrs by MTT assay; format: cell-based; settings: human, read-out: Activity

Row | inhibition [1] | inhibition [2] | SMILES | further results
1 | inactive | inactive | COc1cccc(N2CCN(S(=O)(=O)c3cccc(OC)c3)CC2)c1 | 
2 | 43% | inactive | CN(C(=O)c1ccc(Oc2ccc(O)cc2)cc1)c1cccc(O)c1 | IC50 [3]: Not Active
3 | 16% | inactive | COc1cccc(S(=O)(=O)N2CCN(c3cccc(C)c3)CC2)c1 | 
4 | 27% | inactive | O=C(c1cccc(O)c1)N1CCN(c2ccccc2)CC1 | 
5 | 25% | inactive | O=S(=O)(c1cccc(O)c1)N1CCN(c2cccc(O)c2)CC1 | 
6 | 16% | inactive | Cc1cccc(N2CCN(C(=O)c3cccc(O)c3)CC2)c1 | 
7 |  |  | Cc1ccc(Oc2ccc(C(=O)N(C)c3cccc(C)c3)cc2)cc1 | pIC50 [4]: 6.80; CC50 at 66 h [5]: 25 µM; Ratio IC50 (Homo sapiens): 168; pIC50 [3]: 4.58
8 | inactive | inactive | COc1cccc(C(=O)N2CCN(c3cccc(OC)c3)CC2)c1 | 
9 | inactive | inactive | Cc1ccc(N2CCN(C(=O)c3cccc(O)c3)CC2)cc1 | 
10 | inactive | inactive | COc1cccc(C(=O)N2CCN(c3cccc(C)c3)CC2)c1 | 
11 |  |  | Cc1cccc(Oc2ccc(C(=O)N(C)c3cccc(C)c3)cc2)c1 | pIC50 [4]: 6.52; CC50 at 66 h [5]: 25 µM; Ratio IC50 (Homo sapiens): 54; pIC50 [3]: 4.79
12 | 14% | inactive | COc1cccc(C(=O)N2CCN(c3ccccc3)CC2)c1 | 
13 |  |  | COc1ccc(Oc2ccc(C(=O)N(C)c3cccc(OC)c3)cc2)cc1 | pIC50 [4]: 6.51; CC50 at 66 h [5]: 25 µM; Ratio IC50 (Homo sapiens): 31; pIC50 [3]: 5.02
14 | 51% | 13% | COc1cccc(N(C)C(=O)c2ccc(Oc3ccc(Cl)cc3)cc2)c1 | 
15 | 16% | inactive | COc1cccc(C(=O)N2CCN(c3ccc(C)cc3)CC2)c1 | 
16 | 48% | inactive | O=S(=O)(c1cccc(O)c1)N1CCN(c2ccc(F)c(O)c2)CC1 | 
17 | 59% | inactive | Cc1cccc(N(C)C(=O)c2ccc(Oc3ccccc3)cc2)c1 | IC50 [3]: Not Active
18 | 15% | inactive | COc1cccc(S(=O)(=O)N2CCN(c3ccc(F)c(OC)c3)CC2)c1 | 
19 | 27% | inactive | Cc1cccc(N2CCN(S(=O)(=O)c3cccc(O)c3)CC2)c1 | 
20 | 43% | inactive | COc1cccc(N(C)C(=O)c2ccc(Oc3ccc([N+](=O)[O-])cc3)cc2)c1 | IC50 [3]: Not Active
21 | 55% | inactive | Cc1cccc(N(C)C(=O)c2ccc(Oc3ccccc3C)cc2)c1 | IC50 [3]: Not Active
22 |  |  | COc1cccc(N(C)C(=O)C2CCC(c3ccc(Cl)cc3)CC2)c1 (stereo unspecified) | pIC50 [4]: 6.54; CC50 at 66 h [5]: > 12.5 µM; Ratio IC50 (Homo sapiens): 209; pIC50 [3]: 4.22

Row | SMILES | inhibition [1] | inhibition [2] | further results
23 | COc1cccc(N(C)C(=O)c2ccc(-c3ccc(C)c(C)c3)cc2)c1 | 75% |  | half-life at 1 µM [6]: 1.78 h; CC50 at 66 h [5]: < 6.25 µM; Ratio IC50 (Homo sapiens): 44; viability at 66 h, 6.25 µM [7]: 34%
